Assay results as given in ChEMBL document CHEMBL2321826, “Synthesis and antibacterial evaluation of rhodanine-based 5-aryloxy pyrazoles against selected methicillin resistant and quinolone-resistant Staphylococcus aureus (MRSA and QRSA)” (Eur J Med Chem, 2013).
Converted amounts (≈) assume the structure as drawn.

Tests used:
Format in all cases: functional
Staphylococcus aureus [1] = assay: Antibacterial activity against quinolone-resistant Staphylococcus aureus CCARM 3505 assessed as bacterial growth inhibition measured during 24 hrs incubation at 37 degC by two-fold serial dilution technique; conditions: CCARM 3505, 24 h
Summary of the method: (§1)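 Clinical isolates grown to mid-log phase in Mueller-Hinton broth, diluted 1000-fold, inoculated at 10⁵ CFU/mL in MHB in 96-well microtiter plates. Two-fold serial dilutions gave final concentrations of […]. Oxacillin and norfloxacin were the positive controls. Growth was read as absorbance at 650 nm. MIC is the lowest concentration giving complete growth inhibition.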

Staphylococcus aureus [2] = assay: Antibacterial activity against methicillin-resistant Staphylococcus aureus CCARM 3506 assessed as bacterial growth inhibition measured during 24 hrs incubation at 37 degC by two-fold serial dilution technique; conditions: CCARM 3506, 24 h; summary of the method: as §1
Staphylococcus aureus [3] = assay: Antibacterial activity against quinolone-resistant Staphylococcus aureus CCARM 3519 assessed as bacterial growth inhibition measured during 24 hrs incubation at 37 degC by two-fold serial dilution technique; conditions: CCARM 3519, 24 h; summary of the method: as §1
Staphylococcus aureus [4] = assay: Antibacterial activity against methicillin-resistant Staphylococcus aureus CCARM 3167 assessed as bacterial growth inhibition measured during 24 hrs incubation at 37 degC by two-fold serial dilution technique; conditions: CCARM 3167, 24 h; summary of the method: as §1

SMILES	MIC (Staphylococcus aureus [1]) [µg/mL]	MIC (Staphylococcus aureus [2]) [µg/mL]	MIC (Staphylococcus aureus [3]) [µg/mL]	MIC (Staphylococcus aureus [4]) [µg/mL]
Cc1ccc(Oc2c(/C=C3\SC(=S)N([C@H](C(=O)O)C(C)C)C3=O)c(C)nn2-c2ccccc2)c(C)c1	4 (≈ 7.67 µM)	4 (≈ 7.67 µM)	2 (≈ 3.83 µM)	2 (≈ 3.83 µM)
Cc1ccc(Oc2c(/C=C3\SC(=S)N([C@H](C(=O)O)C(C)C)C3=O)c(C)nn2-c2ccccc2)cc1	4 (≈ 7.88 µM)	4 (≈ 7.88 µM)	4 (≈ 7.88 µM)	4 (≈ 7.88 µM)
COc1ccccc1Oc1c(/C=C2\SC(=S)N([C@H](C(=O)O)C(C)C)C2=O)c(C)nn1-c1ccccc1	16 (≈ 30.6 µM)	16 (≈ 30.6 µM)	16 (≈ 30.6 µM)	16 (≈ 30.6 µM)
CCC(C)[C@@H](C(=O)O)N1C(=O)/C(=C/c2c(C)nn(-c3ccccc3)c2Oc2c(Cl)cccc2Cl)SC1=S (stereo not given in full)	16 (≈ 27.8 µM)	16 (≈ 27.8 µM)	16 (≈ 27.8 µM)	8 (≈ 13.9 µM)
Cc1nn(-c2ccccc2)c(Oc2ccc(F)cc2)c1/C=C1\SC(=S)N(CC(=O)O)C1=O	> 64	> 64	> 64	> 64
Cc1nn(-c2ccccc2)c(Oc2c(Cl)cccc2Cl)c1/C=C1\SC(=S)N(CC(=O)O)C1=O	32 (≈ 61.5 µM)	32 (≈ 61.5 µM)	32 (≈ 61.5 µM)	32 (≈ 61.5 µM)
Cc1nn(-c2ccccc2)c(Oc2ccc(F)cc2)c1/C=C1\SC(=S)N([C@H](C(=O)O)C(C)C)C1=O	8 (≈ 15.6 µM)	8 (≈ 15.6 µM)	8 (≈ 15.6 µM)	8 (≈ 15.6 µM)
Cc1nn(-c2ccccc2)c(Oc2ccc(Br)cc2)c1/C=C1\SC(=S)N([C@H](C(=O)O)C(C)C)C1=O	4 (≈ 6.99 µM)	4 (≈ 6.99 µM)	4 (≈ 6.99 µM)	2 (≈ 3.49 µM)
Cc1nn(-c2ccccc2)c(Oc2ccccc2Cl)c1/C=C1\SC(=S)N([C@H](C(=O)O)C(C)C)C1=O	8 (≈ 15.1 µM)	4 (≈ 7.57 µM)	4 (≈ 7.57 µM)	4 (≈ 7.57 µM)
Cc1nn(-c2ccccc2)c(Cl)c1/C=C1\SC(=S)N(CC(=O)O)C1=O	> 64	> 64	> 64	> 64
CCC(C)[C@@H](C(=O)O)N1C(=O)/C(=C/c2c(C)nn(-c3ccccc3)c2Oc2ccc(OC)cc2)SC1=S (stereo not given in full)	4 (≈ 7.44 µM)	4 (≈ 7.44 µM)	4 (≈ 7.44 µM)	4 (≈ 7.44 µM)
Cc1nn(-c2ccccc2)c(Oc2ccc(Cl)cc2Cl)c1/C=C1\SC(=S)N([C@@H](CC(C)C)C(=O)O)C1=O	4 (≈ 6.94 µM)	4 (≈ 6.94 µM)	4 (≈ 6.94 µM)	4 (≈ 6.94 µM)
Cc1onc(-c2ccccc2)c1C(=O)N[C@@H]1C(=O)N2[C@@H]1SC(C)(C)[C@@H]2C(=O)O [OXACILLIN]	1 (≈ 2.49 µM)	> 64	1 (≈ 2.49 µM)	> 64
Cc1nn(-c2ccccc2)c(Oc2ccc3ccccc3c2)c1/C=C1\SC(=S)N([C@H](C(=O)O)C(C)C)C1=O	8 (≈ 14.7 µM)	8 (≈ 14.7 µM)	8 (≈ 14.7 µM)	4 (≈ 7.36 µM)
CCC(C)[C@@H](C(=O)O)N1C(=O)/C(=C/c2c(C)nn(-c3ccccc3)c2Oc2cccc(Cl)c2)SC1=S (stereo not given in full)	8 (≈ 14.8 µM)	8 (≈ 14.8 µM)	8 (≈ 14.8 µM)	4 (≈ 7.38 µM)
Cc1nn(-c2ccccc2)c(Oc2ccccc2)c1/C=C1\SC(=S)N([C@H](C(=O)O)C(C)C)C1=O	16 (≈ 32.4 µM)	16 (≈ 32.4 µM)	16 (≈ 32.4 µM)	16 (≈ 32.4 µM)
Cc1nn(-c2ccccc2)c(Oc2ccc(Cl)cc2)c1/C=C1\SC(=S)N([C@H](C(=O)O)C(C)C)C1=O	4 (≈ 7.57 µM)	4 (≈ 7.57 µM)	4 (≈ 7.57 µM)	4 (≈ 7.57 µM)
COc1ccc(Oc2c(/C=C3\SC(=S)N(CC(=O)O)C3=O)c(C)nn2-c2ccccc2)cc1	> 64	> 64	> 64	> 64
CCC(C)[C@@H](C(=O)O)N1C(=O)/C(=C/c2c(C)nn(-c3ccccc3)c2Oc2cccc(C)c2)SC1=S (stereo not given in full)	4 (≈ 7.67 µM)	4 (≈ 7.67 µM)	2 (≈ 3.83 µM)	2 (≈ 3.83 µM)
Cc1nn(-c2ccccc2)c(Oc2ccc(Br)cc2)c1/C=C1\SC(=S)N(CC(=O)O)C1=O	16 (≈ 30.2 µM)	8 (≈ 15.1 µM)	8 (≈ 15.1 µM)	8 (≈ 15.1 µM)
